Shown are actives, neighbours in structure and some others; about 1.9% of the full set was active somewhere.
CHRM5 PAM = potentiates acetylcholine response at human M5 receptor | P08912 | CHO-K1 hM5, Fluo-8 calcium, ACh EC20 PAM; 0% = ACh EC20, 100% = ACh EC100 | activation, % at 3 µM | hit rate 0.3% among 360,000;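 active = activation above the run cutoff, the mean activation of all test compounds plus 3 SD, cut at about 18% in these data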
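Replicates: One well per compound, no replicates | System: Human M5 receptor in CHO-K1 cells | Benchmarks: Low control EC20 acetylcholine (0%), high control EC100 acetylcholine (100%) | Probe or stimulus: Acetylcholine, EC20 level | Times: Fluo-8 loading 80 min at 37 °C plus 30 min room temperature | Signal: Intracellular calcium via Fluo-8 fluorescence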
CHRM4 PAM = positive allosteric modulators of human muscarinic M4 receptor | hit rate 0.4% among 360,000 | CHO-K1 hM4/Gqi5, Fluo-8 calcium fluorescence, ACh EC20; 0% = ACh EC20, 100% = maximal ACh | P08173 | activation, % at 3 µM;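 active = activation above its plate's cutoff, the mean activation of sample wells plus 3 SD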
Target sequence (P08173 whole entry, looked up): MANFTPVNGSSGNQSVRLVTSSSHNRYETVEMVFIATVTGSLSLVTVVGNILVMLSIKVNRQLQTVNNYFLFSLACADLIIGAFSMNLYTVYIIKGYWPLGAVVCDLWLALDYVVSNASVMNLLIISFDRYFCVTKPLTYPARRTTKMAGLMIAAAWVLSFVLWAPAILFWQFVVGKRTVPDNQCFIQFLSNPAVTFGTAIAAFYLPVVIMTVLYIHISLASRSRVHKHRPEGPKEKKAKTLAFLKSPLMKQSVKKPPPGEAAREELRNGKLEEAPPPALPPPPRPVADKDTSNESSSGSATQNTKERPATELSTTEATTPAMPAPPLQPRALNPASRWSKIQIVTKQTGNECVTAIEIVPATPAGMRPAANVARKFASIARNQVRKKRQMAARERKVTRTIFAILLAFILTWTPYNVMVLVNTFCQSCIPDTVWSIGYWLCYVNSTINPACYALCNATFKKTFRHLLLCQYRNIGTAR
M4 ag = CHRM4 agonism in calcium assay; CHO-K1 hM4/Gqi5, Fluo-8 calcium fluorescence; vehicle 0%, full acetylcholine response 100%; activation, % at 3 µM; hit rate 0.14% among 360,000;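 active = activation above the run mean over all test wells plus 3 SD, cut at about 32% in these data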;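 note: peak over basal fluorescence ratio per well then scaled between controls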
M5 antag = CHRM5 antagonism in calcium assay; P08912; CHO-hM5 cells, Fluo-8 calcium fluorescence, ACh EC80; inhibition, % at 3 µM; hit rate 0.59% among 360,000;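 active = inhibition above a per-plate cutoff, the mean of that plate's test compounds plus 3 SD, cut at about 27% in these data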
CHRM5 agonist = CHRM5 agonism in calcium assay; CHO-K1 hM5 cells, Fluo-8 calcium fluorescence; 0% DMSO wells, 100% maximal acetylcholine response; hit rate 0.19% among 360,000; activation, % at 3 µM; AID 624037;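 active = activation above the run's mean over test compounds plus 3 SD, cut at about 23% in these data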;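 note: signal is peak over basal fluorescence ratio across the kinetic read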
CHRM4 antagonist = CHRM4 antagonism in calcium assay; P08173; CHO-hM4 cells, ACh EC80, Fluo-8 calcium fluorescence; inhibition, % at 3 µM; hit rate 0.73% among 360,000; AID 624125;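 active = inhibition above its plate's cutoff, the mean inhibition of sample wells plus 3 SD, cut at about 27% in these data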
Each line names hits and unclear results; the compound was inactive in the other large screens; ! = repeats disagree.

O=c1c2ccccc2nc(-c2ccc(-c3ccccc3)cc2)n1-c1ccncc1	none
S=C1NCCN1	CHRM4 antagonist 30.3
O=C(c1ccc(C(F)(F)F)cc1)C1CCCN(C2CCSCC2)C1 (stereo not given)	none
CCC1(CCC(C)C)C(=O)NC(=O)N(c2ccccc2)C1=O (stereo not given)	none
CN(CC#CCN1CCCC1)C(=O)c1cccc(Cl)c1	none
CCC(=NCc1ccco1)c1c(O)n(-c2ccc(OC)cc2)c(=O)[nH]c1=O	none
COC1C(C)OC(OC2CC(C)(O)Cc3cc4c(c(O)c32)C(=O)c2c(O)cc3c(c2C4=O)OC2OC3(C)C(O)C(N(C)C)C2O)C(OC)C1(C)OC (stereo not given)	CHRM5 agonist 30.1
CC1(C)CN=C(Nc2ccc(F)c(Cl)c2)S1	M4 ag 35
COC(=O)C1=C(c2cc3ccccc3s2)C[C@@H]2CC[C@H]1N2C	none
CCN1CCOC(c2ccccc2)C1 (stereo not given)	none
COC(=O)C(O)(c1ccc(NC(=S)NC(=O)c2ccc(Cl)cc2Cl)cc1)C(F)(F)F (stereo not given)	none
COc1ccc2[nH]c(C)c(CCNCc3cc(OC)c(OC)c(OC)c3)c2c1	none
CCOC(=O)C1(c2ccccc2)Oc2ccccc2C(c2ccc(OC)cc2)=C1C(=O)OC (stereo not given)	none
CC[N+](CC)(CC)CCCOC(=O)C(O)(c1ccccc1)C1CCCCC1 (stereo not given)	M5 antag 99.1, CHRM4 antagonist 98.6
O=C(O)C(O)(c1ccccc1)C1CCCC1 (stereo not given)	none
CCC(c1nnnn1C1CCCCC1)N1CCC2(CC1)C(=O)NCN2c1ccccc1 (stereo not given)	none
CCCCCCCCCCCCCCCC[N+](C)(C)C	M5 antag 38, CHRM4 antagonist 30
CCOP(=O)(Oc1ccccc1)c1c([N+](=O)[O-])cc(C(F)(F)F)cc1[N+](=O)[O-] (stereo not given)	none
CCCC(CCC)C(=O)OC[N+](C)(C)CCOC(=O)C(O)(c1ccccc1)C1CCCC1 (stereo not given)	M5 antag 99, CHRM4 antagonist 97
CCOC(=O)c1[nH]ncc1CN1CCCC(C(=O)c2cccc(Cl)c2)C1 (stereo not given)	none
C[N+]12CCC(CC1)C(C(O)(c1cccc(Cl)c1)c1cccc(Cl)c1)C2 (stereo not given)	M5 antag 74, CHRM4 antagonist 87
Cc1ccc(C(O)(c2ccc(C)c(C)c2)C2CN3CCC2CC3)cc1C (stereo not given)	none
CCC(C)C12CN3CCN(CC(C)(C3)C1=O)C2 (stereo not given)	none
CC12CN3CC(C)(CN(C1)C31CCSCC1)C2=O	none
CN1CCC(OC(=O)C2c3ccccc3Oc3ccccc32)CC1	M5 antag 98.8, CHRM4 antagonist 98.8
CCCCn1nnnc1C(CCc1ccccc1)N1CCC(n2c(=O)[nH]c3ccccc32)CC1 (stereo not given)	none
O=C(CCC(=O)N1C[C@H]2C[C@@H](C1)c1cccc(=O)n1C2)NCc1cccc(C(F)(F)F)c1	CHRM4 antagonist 99
Cc1ccc(CN2CCN(Cc3ccccc3F)CC2)cc1	CHRM5 PAM 26
O=C(N/N=C/c1c(O)n(C2CCCCC2)c(=S)[nH]c1=O)c1ccccc1	none
COc1ccc(C(=O)C2CCCN(Cc3cnc(C)s3)C2)cc1OC (stereo not given)	none
COc1ccc2ccccc2c1CNCCc1ccccc1	CHRM5 PAM 18.2
CC[N+]12CCC(CC1)C(C(O)(c1ccccc1)c1ccccc1)C2 (stereo not given)	M5 antag 86, CHRM4 antagonist 72
CN1CCCC(C(O)(c2ccccc2)c2ccccc2)C1 (stereo not given)	none
CC(=O)c1ccc(-c2ccccc2)cc1	none
O=C1CC(c2cccnc2)=NN1c1ccc(Cl)cc1Cl	none
c1cc2c(cc1CCNC1C3CC4CC(C3)CC1C4)OCO2 (stereo not given)	none
O=c1[nH]c(O)c(C=Nc2ccc(Cl)c(C(F)(F)F)c2)c(=O)[nH]1	M5 antag 38, CHRM4 antagonist 34
CCCCCCC[n+]1ccc(-c2cc[n+](CCCCCCC)cc2)cc1	none
N[C@@H](Cc1ccccc1)C(=O)N1C[C@H]2C[C@@H](C1)c1cccc(=O)n1C2	CHRM4 antagonist 92
C=CCNC(=S)N1Cc2cc(Br)ccc2-n2nncc2C1	none
CCC(C)NC(=O)c1c(N)n(Cc2ccc3c(c2)OCO3)c2nc3ccccc3nc12 (stereo not given)	CHRM5 PAM 19
O=c1cc(C(F)(F)F)c2cc3c4c(c2o1)CCCN4CCC3	M4 ag 86, M5 antag 52, CHRM5 agonist 71, CHRM4 antagonist 45
CCN1/C(=C\C=C\C2=[N+](CC)c3ccccc3C2(C)C)C(C)(C)c2ccccc21	M4 ag 251.6, M5 antag 93.7, CHRM5 agonist 301.7, CHRM4 antagonist 91.7
CS(=O)(=O)c1ccc(C2=C(CNC(=O)c3cccs3)[C@H]3CC[C@@H](C2)N3CCOc2ccccc2)cc1	none
CCC(=NCc1ccco1)c1c(O)n(-c2ccc(Cl)cc2)c(=O)[nH]c1=O	CHRM5 PAM 26.1
CCC(c1nnnn1Cc1ccccc1)N1CCC(n2c(=O)[nH]c3ccccc32)CC1 (stereo not given)	CHRM4 antagonist 26.8
N#CC(CCN1CCOCC1)(c1ccccc1)c1ccccc1	M5 antag 27.5
CC(Oc1ccc(-c2ccccc2)cc1)C(=O)O (stereo not given)	CHRM5 PAM 18
CC(=O)Nc1cc([As](=O)(O)O)ccc1O	CHRM5 agonist 27
O=C(CCC(=O)N1C[C@H]2C[C@@H](C1)c1cccc(=O)n1C2)NCc1ccccc1	none
CNC(=O)Oc1ccccc1OC(C)C	none
CCN1C(=O)CC(=O)N(CC)C1=S	none
CN1/C(=C\C=C2C(=O)NC(=S)NC2=O)C(C)(C)c2ccccc21	CHRM5 agonist 104
Oc1ccc(-[n+]2c(-c3ccccc3)cc(-c3ccccc3)cc2-c2ccccc2)cc1	CHRM4 antagonist 54.2
COc1ccc(-c2nc3ccc(Br)cn3c2CC(=O)N2CCCC2)cc1OC	none
CC1CCC(NCCc2ccc3c(c2)OCO3)CC1 (stereo not given)	CHRM4 antagonist 32
CC(C)(C)C(=O)OC[N+](C)(C)CCOC(=O)C(O)(c1ccccc1)C1CCCC1 (stereo not given)	M5 antag 99, CHRM4 antagonist 99
